# Laboratory results published in ChEMBL document CHEMBL2010799, “Hypoglycemic diterpenoids from Tinospora crispa” (2012).
# The source made the active and inactive calls. The rule behind the calls is not given here.
# Experiments:
# MIN6 = assay: Induction of insulin secretion in mouse MIN6 cells; format: functional, cell-based
# Mus musculus [1] = assay: Antidiabetic activity in STZ-induced ICR mouse T1DM model assessed as reduction in plasma glucose level at 5 mg/kg, ip after 60 mins; format: functional, organism-based; design: dose 5 mg/kg
# In short: (§1)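 ICR mice (normal, STZ-induced T1DM, or diet-induced T2DM) received a single ip injection in 2% DMSO/normal saline vehicle. Orbital plexus blood was drawn under pentobarbital anesthesia before and 60 min after injection. Plasma glucose was read with a glucose kit and analyzer and expressed as percent decrease, (Gi − Gt)/Gi × 100%. Seven animals per group, mean ± SEM.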
# [2] = Blockade of ATP-sensitive K+ channels
# Mus musculus [3] = assay: Antidiabetic activity in normal ICR mouse assessed as reduction in plasma glucose level at 5 mg/kg, ip after 60 mins; format: functional, organism-based; design: dose 5 mg/kg; in short: as §1
# Mus musculus [4] = assay: Antidiabetic activity in normal ICR mouse assessed as reduction in plasma glucose level at 5 mg/kg, ip after 60 mins relative to metformin at 200 mg/kg, ip; format: functional
# Mus musculus [5] = assay: Antidiabetic activity in STZ-induced ICR mouse T1DM model assessed as reduction in plasma glucose level at 5 mg/kg, ip after 60 mins relative to metformin at 200 mg/kg, ip; format: functional
# Mus musculus [6] = assay: Antidiabetic activity in normal ICR mouse assessed as increase in plasma insulin level at 5 mg/kg, ip after 60 mins by ELISA (reference value: 57.6 +/- 2.4 pmol/L); format: functional; conditions: route intraperitoneal
# Mus musculus [7] = assay: Antidiabetic activity in ip dosed diet-induced ICR mouse T2DM model assessed as reduction in plasma glucose level after 60 mins; format: functional, organism-based; in short: as §1
# Mus musculus [8] = assay: Antidiabetic activity in diet-induced ICR mouse T2DM model assessed as reduction in plasma glucose level after 60 to 150 mins post glucose challenge by ip glucose tolerance test; format: functional, organism-based
# Mus musculus [9] = assay: Antidiabetic activity in diet-induced ICR mouse T2DM model assessed as increase in plasma insulin level at 1 mg/kg, ip after 60 mins by ELISA (reference value: 111.6 +/- 2.7 pmol/L); format: functional; conditions: route intraperitoneal
# Mus musculus [10] = assay: Antidiabetic activity in ip dosed STZ-induced ICR mouse T1DM model assessed as reduction in plasma glucose level after 60 mins; format: functional, organism-based; in short: as §1
# Mus musculus [11] = assay: Antidiabetic activity in diet-induced ICR mouse T2DM model assessed as increase in plasma insulin level at 0.1 mg/kg, ip after 60 mins by ELISA (reference value: 111.8 +/- 5.2 pmol/L); format: functional; conditions: route intraperitoneal
# Mus musculus [12] = assay: Antidiabetic activity in STZ-induced ICR mouse T1DM model assessed as decrease in phosphoenolpyruvate carboxykinase level in liver at 5 mg/kg administered bid for 7 days by Western blotting analysis; format: functional, organism-based; design: dose 5 mg/kg
# In short: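 Male ICR mice with STZ-induced T1DM (fasting glucose >350 mg/dL, used 4 weeks after STZ) were dosed ip at 5.0 mg/kg twice daily for 7 days. Liver homogenates (60 µg) were run on 8% SDS-PAGE and Western blotted with PEPCK antibody (1:1000), with ECL detection. PEPCK (70 kDa) and β-actin (43 kDa) were quantified by densitometry; n = 3.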
# Mus musculus [13] = assay: Antidiabetic activity in ip dosed normal ICR mouse assessed as reduction in plasma glucose level after 60 mins; format: functional, organism-based; in short: as §1
# Mus musculus [14] = assay: Antidiabetic activity in diet-induced ICR mouse T2DM model assessed as increase in plasma insulin level at 3 mg/kg, ip after 60 mins by ELISA (reference value: 112.1 +/- 3.2 pmol/L); format: functional; conditions: route intraperitoneal
# Mus musculus [15] = assay: Antidiabetic activity in diet-induced ICR mouse T2DM model assessed as reduction in plasma glucose level after 30 mins post glucose challenge by ip glucose tolerance test (reference value: 406 +/- 9 mg/dL); format: functional
# Mus musculus [16] = assay: Antidiabetic activity in normal ICR mouse assessed as increase in plasma insulin level at 0.1 mg/kg, ip after 60 mins by ELISA (reference value: 54 +/- 3.4 pmol/L); format: functional; conditions: route intraperitoneal
# Mus musculus [17] = assay: Antidiabetic activity in normal ICR mouse assessed as reduction in plasma glucose level after 60 to 150 mins post glucose challenge by ip glucose tolerance test; format: functional, organism-based
# Mus musculus [18] = assay: Antidiabetic activity in normal ICR mouse assessed as increase in plasma insulin level at 1 mg/kg, ip after 60 mins by ELISA (reference value: 60.3 +/- 3.7 pmol/L); format: functional; conditions: route intraperitoneal
# Mus musculus [19] = assay: Antidiabetic activity in diet-induced ICR mouse T2DM model assessed as increase in plasma insulin level at 0.5 mg/kg, ip after 60 mins by ELISA (reference value: 120.8 +/- 4.3 pmol/L); format: functional; conditions: route intraperitoneal
# Mus musculus [20] = assay: Antidiabetic activity in STZ-induced ICR mouse T1DM model assessed as increase in plasma insulin level at 0.1 mg/kg, ip after 60 mins by ELISA (reference value: 15.2 +/- 0.8 pmol/L); format: functional; conditions: route intraperitoneal
# Mus musculus [21] = assay: Antidiabetic activity in normal ICR mouse assessed as increase in plasma insulin level at 3 mg/kg, ip after 60 mins by ELISA (reference value: 52 +/- 3.7 pmol/L); format: functional; conditions: route intraperitoneal
# Mus musculus [22] = assay: Antidiabetic activity in normal ICR mouse assessed as reduction in plasma glucose level after 30 mins post glucose challenge by ip glucose tolerance test (reference value: 346 +/- 15 mg/dL); format: functional
# Mus musculus [23] = assay: Antidiabetic activity in diet-induced ICR mouse T2DM model assessed as increase in plasma insulin level at 5 mg/kg, ip after 60 mins by ELISA (reference value: 112.1 +/- 6.3 pmol/L); format: functional; conditions: route intraperitoneal
# Mus musculus [24] = assay: Antidiabetic activity in STZ-induced ICR mouse T1DM model assessed as increase in plasma insulin level at 0.5 mg/kg, ip after 60 mins by ELISA (reference value: 16.2 +/- 0.7 pmol/L); format: functional; conditions: route intraperitoneal
# Mus musculus [25] = assay: Antidiabetic activity in STZ-induced ICR mouse T1DM model assessed as increase in plasma insulin level at 1 mg/kg, ip after 60 mins by ELISA (reference value: 15.7 +/- 1.0 pmol/L); format: functional; conditions: route intraperitoneal
# Mus musculus [26] = assay: Antidiabetic activity in STZ-induced ICR mouse T1DM model assessed as increase in plasma insulin level at 5 mg/kg, ip after 60 mins by ELISA (reference value: 14.7 +/- 0.4 pmol/L); format: functional; conditions: route intraperitoneal
# Mus musculus [27] = assay: Antidiabetic activity in STZ-induced ICR mouse T1DM model assessed as increase in plasma insulin level at 3 mg/kg, ip after 60 mins by ELISA (reference value: 13.8 +/- 1.6 pmol/L); format: functional; conditions: route intraperitoneal
# Mus musculus [28] = assay: Antidiabetic activity in normal ICR mouse assessed as increase in plasma insulin level at 0.5 mg/kg, ip after 60 mins by ELISA (reference value: 53.1 +/- 3.3 pmol/L); format: functional; conditions: route intraperitoneal
# Mus musculus [29] = assay: Antidiabetic activity in normal ICR mouse assessed as reduction in plasma glucose level at 5 mg/kg, ip after 60 mins (reference value: 102 +/- 3.7 mg/dL); format: functional; conditions: route intraperitoneal; in short: as §1
# Mus musculus [30] = assay: Antidiabetic activity in normal ICR mouse assessed as increase in plasma insulin level at 5 mg/kg, ip after 60 mins by ELISA (reference value: 52.5 +/- 4.6 pmol/L); format: functional; conditions: route intraperitoneal
# Mus musculus [31] = assay: Antidiabetic activity in diet-induced ICR mouse T2DM model assessed as reduction in plasma glucose level at 5 mg/kg, ip after 60 mins (reference value: 170 +/- 2.8 mg/dL); format: functional; conditions: route intraperitoneal; in short: as §1
# Mus musculus [32] = assay: Antidiabetic activity in diet-induced ICR mouse T2DM model assessed as increase in plasma insulin level at 5 mg/kg, ip after 60 mins by ELISA (reference value: 123.5 +/- 10.2 pmol/L); format: functional; conditions: route intraperitoneal
# Mus musculus [33] = assay: Antidiabetic activity in STZ-induced ICR mouse T1DM model assessed as reduction in plasma glucose level at 200 mg/kg, ip after 60 mins; format: functional, organism-based; design: dose 200 mg/kg; in short: as §1
# Mus musculus [34] = assay: Antidiabetic activity in STZ-induced ICR mouse T1DM model assessed as increase in plasma insulin level at 200 mg/kg, ip after 60 mins by ELISA (reference value: 13.5 +/- 1.1 pmol/L); format: functional; conditions: route intraperitoneal
# Mus musculus [35] = assay: Antidiabetic activity in normal ICR mouse assessed as reduction in plasma glucose level at 200 mg/kg, ip after 60 mins; format: functional, organism-based; design: dose 200 mg/kg; in short: as §1
smiles,measurement,setting,value
COC(=O)C1=C[C@H](O)C[C@H]2[C@]3(C)C[C@@H](c4ccoc4)OC(=O)[C@H]3C[C@H](O[C@@H]3O[C@H](CO)[C@@H](O)[C@H](O)[C@H]3O)[C@@]12C,Activity,MIN6,inactive
same,Activity,Mus musculus [1],inactive
same,Activity,[2],inactive
same,Activity,Mus musculus [3],inactive
C[C@@]12C[C@@H](c3ccoc3)OC(=O)[C@@H]1C[C@@H]1OC(=O)[C@@]3(O)[C@@H](O[C@@H]4O[C@H](CO)[C@@H](O)[C@H](O)[C@H]4O)CC[C@@H]2[C@@]13C [BORAPETOSIDE A],Activity,MIN6,inactive
same,Activity,Mus musculus [1],Active
same,Activity,[2],inactive
same,fold change (FC),Mus musculus [4],2
same,Activity,Mus musculus [3],Active
same,fold change (FC),Mus musculus [5],2
COC(=O)C1=CCC[C@H]2[C@]3(C)C[C@@H](c4ccoc4)OC(=O)[C@@H]3C[C@@H](O[C@@H]3O[C@H](CO)[C@@H](O)[C@H](O)[C@H]3O)[C@@]12C [BORAPETOSIDE C],Activity,Mus musculus [6],149.6 pmol/L
same,Activity,Mus musculus [7],Dose-dependent effect
same,Activity,Mus musculus [8],Active
same,Activity,Mus musculus [9],173 pmol/L
same,Activity,Mus musculus [10],Dose-dependent effect
same,Activity,MIN6,inactive
same,Activity,Mus musculus [11],111.3 pmol/L
same,Activity,Mus musculus [12],Active
same,Activity,Mus musculus [13],Dose-dependent effect
same,Activity,Mus musculus [14],253.9 pmol/L
same,Activity,Mus musculus [1],Active
same,Activity,Mus musculus [15],343 mg/dL
same,Activity,Mus musculus [16],71.5 pmol/L
same,Activity,[2],inactive
same,Activity,Mus musculus [17],Active
same,Activity,Mus musculus [3],Active
same,Activity,Mus musculus [18],63 pmol/L
same,Activity,Mus musculus [19],170.8 pmol/L
same,Activity,Mus musculus [20],16.3 pmol/L
same,Activity,Mus musculus [21],142.6 pmol/L
same,Activity,Mus musculus [22],293 mg/dL
same,Activity,Mus musculus [23],257.6 pmol/L
same,Activity,Mus musculus [24],15.7 pmol/L
same,Activity,Mus musculus [25],15.9 pmol/L
same,Activity,Mus musculus [26],14.3 pmol/L
same,Activity,Mus musculus [27],14.8 pmol/L
same,Activity,Mus musculus [28],70.7 pmol/L
COc1ccc(Cl)cc1C(=O)NCCc1ccc(S(=O)(=O)NC(=O)NC2CCCCC2)cc1 [GLYBURIDE],Activity,Mus musculus [29],84 mg/dL
same,Activity,Mus musculus [30],145.8 pmol/L
same,Activity,Mus musculus [31],108 mg/dL
same,Activity,Mus musculus [32],208.8 pmol/L
CN(C)C(=N)NC(=N)N [METFORMIN],Activity,Mus musculus [33],Active
same,Activity,Mus musculus [34],15.1 pmol/L
same,Activity,Mus musculus [35],Active
